Bounds are passed on as bounds.

What all share (assay type): functional, cell-based
One test deals with A-431. In words: Cytotoxic effect on A431 cell proliferation after 72 hr. To be noted: Homo sapiens, A-431, 72 h. A digest of the protocol:
(§1)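 Human cancer cell lines were exposed to the compound continuously for 72 h, and growth inhibition was measured. IC50 was taken as the concentration that inhibits 50% of cell-line growth.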

For test [1], the system named is A549. In words: Compound was tested for its cytotoxicity by inhibiting the growth of A-549 cell line after 72 h. The following applies: Homo sapiens, A549, 72 h.
Another test has as its system MCF7. Nature of the test: Compound was tested for its cytotoxicity by inhibiting the growth of MCF-7 cell line after 72 h. To be noted: Homo sapiens, MCF7, 72 h.
Test [2] deals with A549. In words: Concentration of compound that Compound was tested for its cytotoxicity by inhibiting the growth of A-549 cell line after 72 h. To be noted: Homo sapiens, A549, 72 h. A digest of the protocol: as §1
Test [3] concerns A549. Nature of the test: Concentration of compound that inhibits 50% of growth of Compound was tested for its cytotoxicity by inhibiting the growth of. To be noted: Homo sapiens.

The term IC50 denotes the concentration at which inhibition is half-maximal. A high value points to lower potency. With `CSSCCC(=O)O[C@@H](C(=O)O[C@H]1C[C@@]2(O)[C@@H](OC(=O)c3ccccc3)[C@@H]3[C@]4(OC(C)=O)CO[C@@H]4C[C@H](O)[C@@]3(C)C(=O)[C@H](OC(C)=O)C(=C1C)C2(C)C)[C@H](C=C(C)C)NC(=O)OC(C)(C)C`, the IC50 in the test on A-431 is greater than 3 nM; in the test on A549 [1] it was 0.9 nM.

With `CSSCCC(=O)O[C@H]1C(=O)[C@@]2(C)[C@H]([C@H](OC(=O)c3cccc(Cl)c3)[C@]3(O)C[C@H](OC(=O)[C@H](O)[C@H](C=C(C)C)NC(=O)OC(C)(C)C)C(C)=C1C3(C)C)[C@]1(OC(C)=O)CO[C@@H]1C[C@@H]2O`, the IC50 with MCF7 turned out to be 0.08 nM; in the test on A549 [2], 0.29 nM.

`CC(=O)O[C@H]1C(=O)[C@@]2(C)[C@H]([C@H](OC(=O)c3cccc(N(C)C)c3)[C@]3(O)C[C@H](OC(=O)[C@H](O)[C@H](C=C(C)C)NC(=O)OC(C)(C)C)C(C)=C1C3(C)C)[C@]1(OC(C)=O)CO[C@@H]1C[C@@H]2O`: the IC50 with A549 [1] and in the test on MCF7 was 1 nM in each case.

`CSSCCC(=O)O[C@H]1C(=O)[C@@]2(C)[C@H]([C@H](OC(=O)c3cccc(N(C)C)c3)[C@]3(O)C[C@H](OC(=O)[C@H](O)[C@H](C=C(C)C)NC(=O)OC(C)(C)C)C(C)=C1C3(C)C)[C@]1(OC(C)=O)CO[C@@H]1C[C@@H]2O`: the IC50 in the test with A549 [1] was greater than 3 nM; with MCF7 it was 3 nM.

With `CC(=O)O[C@H]1C(=O)[C@@]2(C)[C@H]([C@H](OC(=O)c3cc(F)cc(F)c3)[C@]3(O)C[C@H](OC(=O)[C@H](O)[C@H](C=C(C)C)NC(=O)OC(C)(C)C)C(C)=C1C3(C)C)[C@]1(OC(C)=O)CO[C@@H]1C[C@@H]2O`, the values for the IC50 in the test with A549 [3] and with MCF7 were 0.1 nM and 0.04 nM, respectively.

As for `COc1cccc(C(=O)O[C@H]2[C@@H]3[C@]4(OC(C)=O)CO[C@@H]4C[C@H](O)[C@@]3(C)C(=O)[C@H](OC(=O)CCSSC)C3=C(C)[C@@H](OC(=O)[C@H](O)[C@H](C=C(C)C)NC(=O)OC(C)(C)C)C[C@]2(O)C3(C)C)c1`, the figures for the IC50 in the test with A549 [1] and in the test with MCF7 were 0.1 nM and 0.038 nM, respectively.

As to `CC(=O)O[C@H]1C(=O)[C@@]2(C)[C@H]([C@H](OC(=O)c3cccc(Cl)c3)[C@]3(O)C[C@H](OC(=O)[C@H](O)[C@H](C=C(C)C)NC(=O)OC(C)(C)C)C(C)=C1C3(C)C)[C@]1(OC(C)=O)CO[C@@H]1C[C@@H]2O`, the IC50 in the test on A549 [1] amounted to 0.03 nM; in the test with MCF7, 0.02 nM.

Consider `COc1cccc(C(=O)O[C@H]2[C@@H]3[C@]4(OC(C)=O)CO[C@@H]4C[C@H](O)[C@@]3(C)C(=O)[C@H](OC(C)=O)C3=C(C)[C@@H](OC(=O)[C@H](O)[C@H](C=C(C)C)NC(=O)OC(C)(C)C)C[C@]2(O)C3(C)C)c1`, for which the IC50 was 0.04 nM in the test with A549 [1] and 0.02 nM in the test on MCF7.

Consider `CSSCCC(=O)N[C@@H](CC(C)C)[C@@H](O)C(=O)O[C@H]1C[C@@]2(O)[C@@H](OC(=O)c3ccccc3)[C@@H]3[C@]4(OC(C)=O)CO[C@@H]4C[C@H](O)[C@@]3(C)C(=O)[C@H](OC(=O)N3CCOCC3)C(=C1C)C2(C)C`, for which the IC50 with A-431 is 2.8 nM; in the test with A549 [1] it was greater than 3 nM.

As for `CCC(=O)O[C@H]1C(=O)[C@@]2(C)[C@H]([C@H](OC(=O)c3ccccc3)[C@]3(O)C[C@H](OC(=O)[C@H](O)[C@H](CC(C)C)NC(=O)CCSSC)C(C)=C1C3(C)C)[C@]1(OC(C)=O)CO[C@@H]1C[C@@H]2O`, the IC50 in the test with A-431 and in the test with A549 [1] was greater than 3 nM in each case.

With `CSSCCC(=O)O[C@H]1C(=O)[C@@]2(C)[C@H]([C@H](OC(=O)c3cc(F)cc(F)c3)[C@]3(O)C[C@H](OC(=O)[C@H](O)[C@H](C=C(C)C)NC(=O)OC(C)(C)C)C(C)=C1C3(C)C)[C@]1(OC(C)=O)CO[C@@H]1C[C@@H]2O`, the figures for the IC50 in the test with A549 [1] and in the test with MCF7 were 0.36 nM and 0.15 nM, respectively.

In the case of `COc1ccc(OC)c(C(=O)O[C@H]2[C@@H]3[C@]4(OC(C)=O)CO[C@@H]4C[C@H](O)[C@@]3(C)C(=O)[C@H](OC(C)=O)C3=C(C)[C@@H](OC(=O)[C@H](O)[C@H](C=C(C)C)NC(=O)OC(C)(C)C)C[C@]2(O)C3(C)C)c1`, the IC50 in the test on A549 [1] and with MCF7 was 0.03 nM throughout.

In the case of `COc1ccc(OC)c(C(=O)O[C@H]2[C@@H]3[C@]4(OC(C)=O)CO[C@@H]4C[C@H](O)[C@@]3(C)C(=O)[C@H](OC(=O)CCSSC)C3=C(C)[C@@H](OC(=O)[C@H](O)[C@H](C=C(C)C)NC(=O)OC(C)(C)C)C[C@]2(O)C3(C)C)c1`, the IC50 in the test on A549 [1] was 0.08 nM; with MCF7, 0.04 nM.

With `CSSCCC(=O)O[C@H]1C[C@H]2OC[C@@]2(OC(C)=O)[C@H]2[C@H](OC(=O)c3ccccc3)[C@]3(O)C[C@H](OC(=O)[C@H](O)[C@H](C=C(C)C)NC(=O)OC(C)(C)C)C(C)=C([C@@H](O)C(=O)[C@]12C)C3(C)C`, the concentration for half-maximal inhibition (IC50) with A-431 was found to be 0.3 nM; in the test with A549 [1], 0.2 nM.

For `CSSc1cccc(C(=O)O[C@H]2[C@@H]3[C@]4(OC(C)=O)CO[C@@H]4C[C@H](O)[C@@]3(C)C(=O)[C@H](OC(C)=O)C3=C(C)[C@@H](OC(=O)[C@H](O)[C@H](C=C(C)C)NC(=O)OC(C)(C)C)C[C@]2(O)C3(C)C)c1`, the IC50 in the test with A-431 and in the test on A549 [1] was greater than 3 nM throughout.

The values above are taken from ChEMBL document CHEMBL1137139, “Synthesis of potent taxoids for tumor-specific delivery using monoclonal antibodies” (Bioorg Med Chem Lett, 2004).
